Active and inactive are the calls of the source. The rule behind the calls is not given here.
Assays:
Plasmodium falciparum [1] = test: Antiplasmodial activity against Plasmodium falciparum assessed as inhibition of parasite LDH activity after 72 hrs; assay type: functional, organism-based
How it was run: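 P. falciparum ItG grown in O+ human erythrocytes in RPMI-1640 with 10% human serum and 50 µM hypoxanthine. DMSO stocks (10 mg/mL) diluted two-fold serially; culture at 2% hematocrit and 2% parasitemia incubated 72 h at 37 °C under 95% N₂/3% CO₂/2% O₂. pLDH assay read at 595 nm after 1 h; IC50 by non-linear regression, mean ± SEM, n = 4; chloroquine positive control.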

CHO = test: Cytotoxicity against CHO cells after 48 hrs by MTT assay; assay type: cell-based; details: Cricetulus griseus
How it was run: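 CHO cells grown in RPMI-1640 with 10% fetal calf serum, 25 mM HEPES and gentamicin, to 50% confluency, then given two-fold gradients from 10 mg/mL DMSO stocks; DMSO-only control. After 48 h, MTT (10 mg/mL) was added for 30 min, then DMSO; absorbance read at 650 nm. IC50 by non-linear regression of sigmoidal dose-response curves; four determinations, mean ± SEM.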

[2] = Ratio of IC50 for CHO cells to IC50 for Plasmodium falciparum
Plasmodium berghei [3] = test: Antiplasmodial activity against Plasmodium berghei […] by SYBR green 1 assay; assay type: functional, organism-based
How it was run: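 P. berghei blood from an infected mouse (5% parasitemia) obtained by cardiac puncture and washed 3 times in RPMI. Plated at 2% hematocrit in a two-fold compound gradient. Wells agitated at 24 h to release merozoites, then incubated a further 24 h. SYBR-Green I fluorescence read-out; IC50 from four independent determinations, mean ± SEM.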

Plasmodium falciparum [4] = test: Antiplasmodial activity against Plasmodium falciparum 3D7 assessed as reduction in parasitemia at 40 nM measured between day 1 and day 2 relative to control; assay type: functional, organism-based
How it was run: (§1)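 P. falciparum 3D7 cultures synchronized at mature stage on Percoll one day before the start. Set to 1% hematocrit and 2% parasitemia, treated with 40 nM or 83 nM compound, and sampled every 24 h for 4 days. Parasitemia counted on Giemsa-stained smears. Controls: uninfected RBCs, untreated cultures, sulfated β-cyclodextrin sodium salt and chloroquine.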

Plasmodium falciparum [5] = test: Antiplasmodial activity against Plasmodium falciparum 3D7 assessed as reduction in parasitemia at 83 nM measured between day 1 and day 2 relative to control; assay type: functional, organism-based; how it was run: as §1
Plasmodium falciparum [6] = test: Antiplasmodial activity against Plasmodium falciparum assessed as inhibition of merozoite invasion of RBCs at 20 uM after 48 hrs by SYBR green 1 fluorescence-based flow cytometry; assay type: functional, organism-based
How it was run: (§2)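 Sorbitol-synchronized ring-stage P. falciparum set to 5% parasitemia and 0.5% hematocrit, then treated for 48 h. An equal volume of RPMI-1640 with 0.2 µL/mL stock SYBR-Green was added for 1 h in the dark before flow cytometry (~200,000 events). Quadrant counts of parasitized, non-parasitized and small DNA-containing events were taken relative to total erythrocytes.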

Plasmodium berghei [7] = test: Antiplasmodial activity against Plasmodium berghei infected in BALB/c mouse assessed as delay in onset of parasitemia at 75 ug/day infused once daily for 3 days by Giemsa staining relative to control; assay type: functional, organism-based
How it was run: (§3)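 Female Balb/c mice, 6–8 weeks old, infected with 10⁶ P. berghei on Day 0 and followed by Giemsa-stained blood films until parasites appeared. Then infused once daily for three days with 0.5 mL RPMI-1640 or compound in RPMI-1640; vehicle control 1% (v/v) DMSO in RPMI-1640; chloroquine 15 mg/kg/day as positive control. Parasitemia by Giemsa films; five mice per group.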

Plasmodium falciparum [8] = test: Antiplasmodial activity against Plasmodium falciparum assessed as inhibition of parasite adherence to RBCs at 20 uM after 48 hrs by microscopic analysis; assay type: functional, organism-based
Plasmodium berghei [9] = test: Antiplasmodial activity against Plasmodium berghei infected in BALB/c mouse assessed as delay in onset of parasitemia infused once daily for 3 days by Giemsa staining relative to control
Plasmodium berghei [10] = test: Antiplasmodial activity against Plasmodium berghei infected in BALB/c mouse assessed as reduction in parasitemia at 15 mg/kg infused once daily for 4 days measured after 4 days by YOYO-1 staining based flow cytometry relative to control; parameters: scale not given: the % may be the effect or the level left
Plasmodium falciparum [11] = test: Antiplasmodial activity against Plasmodium falciparum 3D7 assessed as reduction in parasitemia measured between day 1 and day 2 relative to control; assay type: functional, organism-based; how it was run: as §1
Plasmodium falciparum [12] = test: Antiplasmodial activity against Plasmodium falciparum assessed as inhibition of merozoite invasion of RBCs at 1 uM after 48 hrs by SYBR green 1 fluorescence-based flow cytometry; assay type: functional, organism-based; how it was run: as §2
Plasmodium falciparum [13] = test: Antiplasmodial activity against Plasmodium falciparum assessed as inhibition of merozoite invasion of RBCs at 0.2 mg/ml after 48 hrs by SYBR green 1 fluorescence-based flow cytometry; assay type: functional, organism-based; how it was run: as §2
Plasmodium berghei [14] = test: Antiplasmodial activity against Plasmodium berghei infected in BALB/c mouse assessed as delay in onset of parasitemia at 60 ug/day infused once daily for 3 days by Giemsa staining relative to control; assay type: functional, organism-based; how it was run: as §3

Row | SMILES | IC50 (Plasmodium falciparum [1]) | IC50 (CHO) | Ratio IC50 [2] | other results
1 | CC[n+]1ccn(CCCCCCCCCCCCn2cc[n+](CC)c2)c1.[I-].[I-] | 0.012 µM | 34 µM | 2833 | IC50 (Plasmodium berghei [3]): 0.12 µM
2 | C[n+]1ccn(CCCCn2cc[n+](C)c2)c1.[I-].[I-] | 67 µM |  | 1.8 | 
3 | Cl.Cl.c1cn(CCCCCCCCCCn2ccnc2)cn1 | 9.2 µM | 15 µM | 1.6 | 
4 | C[n+]1cnn(CCCCCCCCCCCCn2c[n+](C)cn2)c1.[I-].[I-] | 0.008 µM | 52 µM | 6500 | Activity (Plasmodium falciparum [4]): inactive; Activity (Plasmodium falciparum [5]): Active; inhibition (Plasmodium falciparum [6]): inactive; Activity (Plasmodium berghei [7]): Active; inhibition (Plasmodium falciparum [8]): Active; Activity (Plasmodium berghei [9]): 50%; Activity (Plasmodium berghei [10]): 75%
5 | C[n+]1ccn(CCCCCCn2cc[n+](C)c2)c1.[I-].[I-] | 2.6 µM |  | 56 | 
6 | c1cn(CCCCCCCCCCCCCCCCCCCCn2ccnc2)cn1 | 2.5 µM | 8 µM | 3.2 | 
7 | Cl.Cl.c1cn(CCCOc2ccc(OCCCn3ccnc3)cc2)cn1 | 4.9 µM | 50 µM | 10 | 
8 | c1cn(CCCCCCCCCCCCCCCCCCn2ccnc2)cn1 | 0.4 µM | 1.2 µM | 3 | 
9 | C[n+]1ccn(CCCCCCCCCCCCn2cc[n+](C)c2)c1.[I-].[I-] | 0.006 µM | 26 µM | 4333 | inhibition (Plasmodium falciparum [6]): inactive; inhibition (Plasmodium falciparum [8]): Active
10 | C[n+]1ccn(-c2ccc(-c3ccc(-n4cc[n+](C)c4)cc3)cc2)c1.[I-].[I-] | 0.009 µM | 9 µM | 1000 | 
11 | Cl.Cl.c1cn(CCCCCCCCn2ccnc2)cn1 | 6 µM | 140 µM | 23 | 
12 | Cl.Cl.c1cn(CCCCCCCCCCCCCCn2ccnc2)cn1 | 1.6 µM | 4.4 µM | 2.8 | 
13 | c1cn(CCCCCCCCCCCCCCCCn2ccnc2)cn1 | 0.65 µM | 1.3 µM | 2 | 
14 | O=[N+]([O-])c1ccc(C[n+]2ccn(-c3ccc(-c4ccc(-n5cc[n+](Cc6ccc([N+](=O)[O-])cc6)c5)cc4)cc3)c2)cc1.[Br-].[Br-] | 0.023 µM | 14 µM | 609 | 
15 | O=C(Cn1cc[n+](CC(=O)c2ccc(Cl)cc2)c1)c1ccc(Cl)cc1 |  |  |  | inhibition (Plasmodium falciparum [6]): inactive; IC50 (Plasmodium berghei [3]): 4.2 µM; inhibition (Plasmodium falciparum [8]): Active
16 | c1cn(Cc2ccc(-c3ccc(Cn4ccnc4)cc3)cc2)cn1 | 1.7 µM | 65 µM | 38 | 
17 | Cl.Cl.c1cn(CCCCn2ccnc2)cn1 | 1070 µM | 1900 µM | 1.8 | 
18 | c1cn(-c2ccc(-n3ccnc3)cc2)cn1 | 93 µM | 1110 µM | 12 | 
19 | C[n+]1ccn(CCCCCCCCCCCCCCCCCCCCn2cc[n+](C)c2)c1.[I-].[I-] | 0.0021 µM | 1.4 µM | 667 | 
20 | C[n+]1ccn(CCCCCCCCCCCCCCn2cc[n+](C)c2)c1.[I-].[I-] | 0.0032 µM | 11 µM | 3438 | 
21 | Cl.Cl.c1ncn(CCCCCCCCCCCCn2cncn2)n1 | 19 µM | 11.7 µM | 0.6 | 

Row | SMILES | IC50 (Plasmodium falciparum [1]) | IC50 (CHO) | Ratio IC50 [2] | other results
22 | C[n+]1cn(-c2ccc(-c3ccc(-n4c[n+](C)c5ccccc54)cc3)cc2)c2ccccc21.[I-].[I-] | 0.07 µM | 98 µM | 1400 | 
23 | C[n+]1ccn(-c2ccc(-n3cc[n+](C)c3)cc2)c1.[I-].[I-] | 11.2 µM |  | 28 | 
24 | Cl.Cl.c1cn(CCCCCCn2ccnc2)cn1 | 90 µM | 899 µM | 10 | 
25 | CCC[n+]1ccn(CCCCCCCCCCCCn2cc[n+](CCC)c2)c1.[I-].[I-] | 0.0008 µM | 78 µM | 97500 | 
26 | C[n+]1ccn(CCCCCCCCCCCCCCCCCCn2cc[n+](C)c2)c1.[I-].[I-] | 0.0009 µM | 1.4 µM | 1556 | 
27 | Cl.Cl.c1cn(CCCCCCCCCCCCCn2ccnc2)cn1 | 0.56 µM | 3 µM | 5.4 | 
28 | C[n+]1ccn(CCCCCCCCCCCCCCCn2cc[n+](C)c2)c1.[I-].[I-] | 0.002 µM | 1.2 µM | 600 | 
29 | c1cn(-c2ccc(-c3ccc(-n4ccnc4)cc3)cc2)cn1 | 3.1 µM | 27 µM | 9 | 
30 | C[n+]1ccn(CCCCCCCCCCn2cc[n+](C)c2)c1.[I-].[I-] | 0.082 µM | 57 µM | 695 | 
31 | [Br-].[Br-].c1ccc(C[n+]2ccn(-c3ccc(-c4ccc(-n5cc[n+](Cc6ccccc6)c5)cc4)cc3)c2)cc1 | 0.022 µM | 12.1 µM | 550 | 
32 | C[n+]1ccn(Cc2ccc(-c3ccc(Cn4cc[n+](C)c4)cc3)cc2)c1.[I-].[I-] | 0.18 µM |  | 694 | 
33 | CCN(CC)CCCC(C)Nc1ccnc2cc(Cl)ccc12 (stereo unspecified) |  |  |  | Activity (Plasmodium falciparum [11]): Active; inhibition (Plasmodium falciparum [12]): Active
34 | C[n+]1ccn(CCCCCCCCn2cc[n+](C)c2)c1.[I-].[I-] | 4.7 µM |  | 96 | 
35 | O=S(=O)(O)OC[C@H]1O[C@@H]2O[C@H]3[C@H](O)[C@@H](O)[C@@H](O[C@H]4[C@H](O)[C@@H](O)[C@@H](O[C@H]5[C@H](O)[C@@H](O)[C@@H](O[C@H]6[C@H](O)[C@@H](O)[C@@H](O[C@H]7[C@H](O)[C@@H](O)[C@@H](O[C@H]8[C@H](O)[C@@H](O)[C@@H](O[C@H]1[C@H](O)[C@H]2O)O[C@@H]8COS(=O)(=O)O)O[C@@H]7COS(=O)(=O)O)O[C@@H]6COS(=O)(=O)O)O[C@@H]5COS(=O)(=O)O)O[C@@H]4COS(=O)(=O)O)O[C@@H]3COS(=O)(=O)O |  |  |  | Activity (Plasmodium falciparum [11]): Active; inhibition (Plasmodium falciparum [13]): Active
36 | Cl.Cl.c1cn(CCCCCCCCCCCCCCCn2ccnc2)cn1 | 0.93 µM | 2.8 µM | 3 | 
37 | c1cn(CCCCCCCCCCCn2ccnc2)cn1 | 1.9 µM | 20 µM | 11 | 
38 | C[n+]1ccn(CCCOc2ccc(OCCCn3cc[n+](C)c3)cc2)c1.[I-].[I-] | 0.045 µM |  | 2511 | IC50 (Plasmodium berghei [3]): 0.046 µM
39 | C[n+]1ccn(CCCCCCCCCCCCCCCCn2cc[n+](C)c2)c1.[I-].[I-] | 0.0005 µM | 2.7 µM | 5400 | 
40 | C[n+]1ccn(CCCCCCCCCCCCCn2cc[n+](C)c2)c1.[I-].[I-] | 0.007 µM | 51 µM | 7286 | Activity (Plasmodium berghei [14]): Active
41 | Cl.Cl.c1cn(CCCCCCCCCCCCn2ccnc2)cn1 | 4.1 µM | 1.4 µM | 0.3 | 
42 | C[n+]1ccn(CCCCCCCCCCCn2cc[n+](C)c2)c1.[I-].[I-] | 0.0061 µM | 42 µM | 6885 | IC50 (Plasmodium berghei [3]): 0.05 µM

From ChEMBL document CHEMBL1921730, “The anti-malarial activity of bivalent imidazolium salts” (Bioorg Med Chem, 2011)
